Assay results taken from ChEMBL document CHEMBL1125104, “Long-acting dihydropyridine calcium antagonists. 5. Synthesis and structure-activity relationships for a series of 2-[[(N-substituted-heterocyclyl)ethoxy]methyl]-1,4-dihydropyridine calcium antagonists” (J Med Chem, 1990).

Columns and labels:
[1] = species: Rattus norvegicus; assay: Concentration required to block Ca+2-induced contraction of K+ depolarized rat aorta; type: functional
Outline: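 Isolated rat aorta depolarized with potassium; contraction triggered by added calcium. IC50 is the concentration that inhibits the calcium-induced contraction by 50%.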

[2] = […] of rat aorta to […] of guinea pig; type: functional
[3] = species: Cavia porcellus; assay: Concentration required to depress contraction in the Langendorff-perfused guinea pig heart; type: functional
Outline: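 Langendorff-perfused guinea pig heart, in vitro. The negative inotropic effect is given as IC25, the concentration that depresses contraction by 25%.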

[4] = system: Canis familiaris; assay: Coronary vasodilator activity in anesthetized dogs at the dose of 150 ug/kg (iv); type: functional, Canis lupus familiaris
[5] = Half life of the compound

IC50 [1] [nM]	half-life [5] [min]	SMILES	Selectivity index [2]	pIC25 [3]	Decrease [4] [%]
31.6	–	CCO/C(O)=C1\C(COCCN2C(=O)CNC2=O)=NC(C)=C(C(=O)OC)C1c1ccccc1Cl (stereo not given)	5	6.8	–
100	–	CCO/C(O)=C1\C(COCCn2nncc2C(N)=O)=NC(C)=C(C(=O)OC)C1c1ccccc1Cl (stereo not given)	5	6.3	–
5.01	30	CCO/C(O)=C1\C(COCCn2ccnn2)=NC(C)=C(C(=O)OC)C1c1cccc(Cl)c1Cl (stereo not given)	10	7.3	79
50.1	–	CCOC(=O)c1cn(CCOCC2=NC(C)=C(C(=O)OC)C(c3ccccc3Cl)/C2=C(\O)OCC)nn1 (stereo not given)	2	7	–
100	–	CCOC(=O)c1cnnn1CCOCC1=NC(C)=C(C(=O)OC)C(c2ccccc2Cl)/C1=C(\O)OCC (stereo not given)	1.3	6.9	–
31.6	–	CCO/C(O)=C1\C(COCCn2cc(N)nc2O)=NC(C)=C(C(=O)OC)C1c1ccccc1Cl (stereo not given)	>32	<6	–
20	–	CCO/C(O)=C1\C(COCCN2CC(=O)N=C2N)=NC(C)=C(C(=O)OC)C1c1ccccc1Cl (stereo not given)	40	6.1	–
158	–	CCO/C(O)=C1\C(COCCn2c(N)cnc2O)=NC(C)=C(C(=O)OC)C1c1ccccc1Cl (stereo not given)	6	6	–
15.8	–	CCO/C(O)=C1\C(COCCn2ccnn2)=NC(C)=C(C(=O)OC)C1c1ccccc1Cl (stereo not given)	3	7.3	–
25.1	–	CCO/C(O)=C1\C(COCCN2CC(=O)N(C)C2=O)=NC(C)=C(C(=O)OC)C1c1ccccc1Cl (stereo not given)	16	6.4	–
3.16	20	CCO/C(O)=C1\C(COCCn2cc(C(N)=O)nn2)=NC(C)=C(C(=O)OC)C1c1cccc(Cl)c1Cl (stereo not given)	80	6.6	54
15.8	–	CCO/C(O)=C1\C(COCCn2nncc2C(N)=O)=NC(C)=C(C(=O)OC)C1c1cccc(Cl)c1Cl (stereo not given)	20	6.5	–
–	> 180	CCO/C(O)=C1\C(COCCN2CC(=O)N=C2N)=NC(C)=C(C(=O)OC)C1c1cccc(Cl)c1Cl (stereo not given)	–	–	60
20	–	CCO/C(O)=C1\C(COCCN2CC(=O)NC2=O)=NC(C)=C(C(=O)OC)C1c1ccccc1Cl (stereo not given)	25	6.3	–
20	–	CCO/C(O)=C1\C(COCCn2cc(C(N)=O)nn2)=NC(C)=C(C(=O)OC)C1c1ccccc1Cl (stereo not given)	>50	<6	–
5.01	–	CCO/C(O)=C1\C(COCCn2c(C)nc(C)c2C)=NC(C)=C(C(=O)OC)C1c1ccccc1Cl (stereo not given)	6	7.5	–
2.51	–	CCO/C(O)=C1\C(COCCn2ccnc2C)=NC(C)=C(C(=O)OC)C1c1ccccc1Cl (stereo not given)	6	7.8	–
3.16	30	CCO/C(O)=C1\C(COCCN2CC(=O)NC2=O)=NC(C)=C(C(=O)OC)C1c1cccc(Cl)c1Cl (stereo not given)	25	7.1	65
25.1	–	CCO/C(O)=C1\C(COCCn2cc(N)n(C)c2=O)=NC(C)=C(C(=O)OC)C1c1ccccc1Cl (stereo not given)	25	6.2	–
20	–	CCO/C(O)=C1\C(COCCn2cnc3ccccc32)=NC(C)=C(C(=O)OC)C1c1ccccc1Cl (stereo not given)	3	7.2	–
–	10	CCO/C(O)=C1\C(COCCN2CC(=O)N(C)C2=O)=NC(C)=C(C(=O)OC)C1c1cccc(Cl)c1Cl (stereo not given)	–	7.2	50

SMILES	IC50 [1] [nM]	half-life [5] [min]	Selectivity index [2]	pIC25 [3]	Decrease [4] [%]
CCOC(=O)C1=C(COCCN)NC(C)=C(C(=O)OC)C1c1ccccc1Cl (stereo not given) [AMLODIPINE]	7.94	–	8	7.2	–
COC(=O)C1=C(C)NC(C)=C(C(=O)OC)C1c1ccccc1[N+](=O)[O-] [NIFEDIPINE]	–	36	8	7.5	77
